ChEMBL document CHEMBL1649569, “oqxAB encoding a multidrug efflux pump in human clinical isolates of Enterobacteriaceae” (2009)
Values after ≈ are worked out from the molar mass of the structure shown.

What was measured:
[1] = system: Enterobacter cloacae; experiment: Antibacterial activity against Enterobacter cloacae isolate 1-26 by broth dilution method; type: functional
In short: (§1)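 Clinical isolates tested by broth dilution in LB broth, with the MIC read as the end-point.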

[2] = system: Escherichia coli; experiment: Antibacterial activity against Escherichia coli isolate 4-78 by broth dilution method; type: functional
In short: (§2)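 MIC by broth dilution in LB broth against human clinical Enterobacteriaceae isolates, with strains characterised by PCR for oqxA/oqxB and other plasmid-mediated quinolone resistance genes.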

[3] = system: Klebsiella pneumoniae; experiment: Antibacterial activity against Klebsiella pneumoniae isolate 5-22 by broth dilution method; type: functional; in short: as §1
[4] = system: Escherichia coli; experiment: Antibacterial activity against Escherichia coli isolate 5-65 by broth dilution method; type: functional; in short: as §2
[5] = system: Escherichia coli; experiment: Antibacterial activity against Escherichia coli isolate 4-69 by broth dilution method; type: functional; in short: as §2
[6] = system: Enterobacter cloacae; experiment: Antibacterial activity against Enterobacter cloacae isolate 4-11 by broth dilution method; type: functional; in short: as §1
[7] = system: Enterobacter cloacae; experiment: Antibacterial activity against Enterobacter cloacae isolate 6-4 by broth dilution method; type: functional; in short: as §1
[8] = system: Escherichia coli; experiment: Antibacterial activity against Escherichia coli isolate 1-12 by broth dilution method; type: functional; in short: as §1
[9] = system: Escherichia coli; experiment: Antibacterial activity against Escherichia coli ATCC 25922 by broth dilution method; type: functional
[10] = system: Enterobacter cloacae; experiment: Antibacterial activity against Enterobacter cloacae isolate 1-40 by broth dilution method; type: functional; in short: as §1
[11] = system: Escherichia coli; experiment: Antibacterial activity against Escherichia coli isolate 5-56 by broth dilution method; type: functional; in short: as §2
[12] = system: Escherichia coli; experiment: Antibacterial activity against Escherichia coli isolate 5-59 harboring qepA gene by broth dilution method; type: functional; in short: as §2
[13] = system: Klebsiella pneumoniae; experiment: Antibacterial activity against Klebsiella pneumoniae isolate 3-51 by broth dilution method; type: functional; in short: as §1
[14] = system: Enterobacter cloacae; experiment: Antibacterial activity against Enterobacter cloacae isolate 1-3 by broth dilution method; type: functional; in short: as §1
[15] = system: Klebsiella pneumoniae; experiment: Antibacterial activity against Klebsiella pneumoniae isolate 6-49 by broth dilution method; type: functional; in short: as §1
[16] = system: Klebsiella pneumoniae; experiment: Antibacterial activity against Klebsiella pneumoniae isolate 1-68 by broth dilution method; type: functional; in short: as §1
[17] = system: Escherichia coli; experiment: Antibacterial activity against Escherichia coli isolate 4-67 by broth dilution method; type: functional; in short: as §2
[18] = system: Enterobacter cloacae; experiment: Antibacterial activity against Enterobacter cloacae isolate 1-39 by broth dilution method; type: functional; in short: as §1
[19] = system: Klebsiella pneumoniae; experiment: Antibacterial activity against Klebsiella pneumoniae isolate 2-54 by broth dilution method; type: functional; in short: as §1
[20] = system: Klebsiella pneumoniae; experiment: Antibacterial activity against Klebsiella pneumoniae isolate 4-39 by broth dilution method; type: functional; in short: as §1
[21] = system: Klebsiella pneumoniae; experiment: Antibacterial activity against Klebsiella pneumoniae isolate 3-45 by broth dilution method; type: functional; in short: as §1
[22] = system: Klebsiella pneumoniae; experiment: Antibacterial activity against Klebsiella pneumoniae isolate 5-80 by broth dilution method; type: functional; in short: as §1
[23] = system: Klebsiella pneumoniae; experiment: Antibacterial activity against Klebsiella pneumoniae isolate 4-38 harboring aac(6')Ib-cr gene by broth dilution method; type: functional; in short: as §2
[24] = system: Escherichia coli; experiment: Antibacterial activity against azide-resistant Escherichia coli J53 by broth dilution method
[25] = system: Klebsiella pneumoniae; experiment: Antibacterial activity against Klebsiella pneumoniae isolate 4-13 harboring aac(6')Ib-cr gene by broth dilution method; type: functional; in short: as §2
[26] = system: Escherichia coli; experiment: Antibacterial activity against Escherichia coli isolate 4-69 by Etest method
[27] = system: Klebsiella pneumoniae; experiment: Antibacterial activity against Klebsiella pneumoniae isolate 5-80 by Etest method
[28] = system: Klebsiella pneumoniae; experiment: Antibacterial activity against Klebsiella pneumoniae isolate 4-39 by Etest method
[29] = system: Klebsiella pneumoniae; experiment: Antibacterial activity against Klebsiella pneumoniae isolate 3-45 by Etest method
[30] = system: Escherichia coli; experiment: Antibacterial activity against Escherichia coli isolate 5-56 by Etest method
[31] = system: Escherichia coli; experiment: Antibacterial activity against Escherichia coli isolate 1-12 by Etest method
[32] = system: Klebsiella pneumoniae; experiment: Antibacterial activity against Klebsiella pneumoniae isolate 4-13 harboring aac(6')Ib-cr gene by Etest method
[33] = system: Klebsiella pneumoniae; experiment: Antibacterial activity against Klebsiella pneumoniae isolate 5-22 by Etest method
[34] = system: Klebsiella pneumoniae; experiment: Antibacterial activity against Klebsiella pneumoniae isolate 6-49 by Etest method
[35] = system: Escherichia coli; experiment: Antibacterial activity against Escherichia coli isolate 5-59 harboring qepA gene by Etest method
[36] = system: Escherichia coli; experiment: Antibacterial activity against Escherichia coli isolate 4-78 by Etest method
[37] = system: Klebsiella pneumoniae; experiment: Antibacterial activity against Klebsiella pneumoniae isolate 4-38 harboring aac(6')Ib-cr gene by Etest method
[38] = system: Klebsiella pneumoniae; experiment: Antibacterial activity against Klebsiella pneumoniae isolate 2-54 by Etest method

In the case of `Cc1c(C(=O)NCCO)[n+]([O-])c2ccccc2[n+]1[O-]` [OLAQUINDOX], the MIC [1] is reported as 128 µg/mL (≈ 486 µM), the MIC [2] is reported as 16 µg/mL (≈ 60.8 µM) and the MIC [3] is reported as 8 µg/mL (≈ 30.4 µM). The MIC [4] was 16 µg/mL (≈ 60.8 µM), the MIC [5] was 16 µg/mL (≈ 60.8 µM) and the MIC [6] was 32 µg/mL (≈ 122 µM). The MIC [7] was 16 µg/mL (≈ 60.8 µM), the MIC [8] was 256 µg/mL (≈ 972 µM) and the MIC [9] was 8 µg/mL (≈ 30.4 µM). It also gave an MIC [10] of 128 µg/mL (≈ 486 µM), an MIC [11] of 16 µg/mL (≈ 60.8 µM) and an MIC [12] of 16 µg/mL (≈ 60.8 µM). For the same compound, the MIC [13] was 16 µg/mL (≈ 60.8 µM), the MIC [14] was 64 µg/mL (≈ 243 µM) and the MIC [15] was greater than 256 µg/mL. The MIC [16] was 8 µg/mL (≈ 30.4 µM), the MIC [17] was 16 µg/mL (≈ 60.8 µM) and the MIC [18] was 128 µg/mL (≈ 486 µM). For the same compound, the MIC [19] was 8 µg/mL (≈ 30.4 µM), the MIC [20] was 16 µg/mL (≈ 60.8 µM) and the MIC [21] was 16 µg/mL (≈ 60.8 µM). The MIC [22] was greater than 256 µg/mL, the MIC [23] was greater than 256 µg/mL and the MIC [24] was 8 µg/mL (≈ 30.4 µM). For the same compound, the MIC [25] was greater than 256 µg/mL.
For `O=C(O)c1cn(C2CC2)c2cc(N3CCNCC3)c(F)cc2c1=O` [CIPROFLOXACIN], the MIC [26] was greater than 32 µg/mL, the MIC [27] was 3 µg/mL (≈ 9.05 µM) and the MIC [28] was 0.064 µg/mL (≈ 0.193 µM). For the same compound, the MIC [29] was 0.023 µg/mL (≈ 0.0694 µM), the MIC [30] was greater than 32 µg/mL and the MIC [31] was greater than 32 µg/mL. It also gave an MIC [32] greater than 32 µg/mL, an MIC [33] of 0.064 µg/mL (≈ 0.193 µM) and an MIC [34] greater than 32 µg/mL. For the same compound, the MIC [35] was greater than 32 µg/mL, the MIC [36] was greater than 32 µg/mL and the MIC [37] was greater than 32 µg/mL. It also gave an MIC [38] of 0.023 µg/mL (≈ 0.0694 µM).
